Rows were chosen to be rich in hits. Some 1.5% of all compounds tested hit in one or more screens of this group.
LANA DNA inh = inhibitors of KSHV C-LANA binding to DNA, primary screen, biochemical, fluorescence polarization, FAM-LBS DNA, MBP-C-LANA, single point | Kaposi's sarcoma herpesvirus LANA C-terminal domain (residues 932-1162) DNA binding | inhibition, % at 9 µM | 340,000 tested, 0.078% active | AID 504423, 2011;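 active means highest replicate inhibition at or above 60% at 9 µM, even if other replicates fall short; inactive means all replicates below 60% inhibition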;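 further: 0% = neutral control wells and 100% = 4 µM acridine orange control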
Keap1 Nrf2 FP = Keap1-Nrf2 protein-protein interaction inhibitors, primary screen, biochemical, fluorescence polarization, single point; Kelch-like ECH-associated protein 1 (Homo sapiens), Q14145; Keap1 Kelch-Nrf2 peptide fluorescence polarization, 1536-well; inhibition, % at 9.4 µM; 340,000 tested, 0.15% active; in the data active means inhibition above about 12%;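 further: human Keap1 Kelch domain with fluorescein labeled Nrf2 9mer peptide probe; 0% = neutral control wells and 100% = peptide positive control; higher means more block of Keap1 binding to Nrf2 peptide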
Target sequence (Q14145 whole entry, looked up, the tested form may be a part): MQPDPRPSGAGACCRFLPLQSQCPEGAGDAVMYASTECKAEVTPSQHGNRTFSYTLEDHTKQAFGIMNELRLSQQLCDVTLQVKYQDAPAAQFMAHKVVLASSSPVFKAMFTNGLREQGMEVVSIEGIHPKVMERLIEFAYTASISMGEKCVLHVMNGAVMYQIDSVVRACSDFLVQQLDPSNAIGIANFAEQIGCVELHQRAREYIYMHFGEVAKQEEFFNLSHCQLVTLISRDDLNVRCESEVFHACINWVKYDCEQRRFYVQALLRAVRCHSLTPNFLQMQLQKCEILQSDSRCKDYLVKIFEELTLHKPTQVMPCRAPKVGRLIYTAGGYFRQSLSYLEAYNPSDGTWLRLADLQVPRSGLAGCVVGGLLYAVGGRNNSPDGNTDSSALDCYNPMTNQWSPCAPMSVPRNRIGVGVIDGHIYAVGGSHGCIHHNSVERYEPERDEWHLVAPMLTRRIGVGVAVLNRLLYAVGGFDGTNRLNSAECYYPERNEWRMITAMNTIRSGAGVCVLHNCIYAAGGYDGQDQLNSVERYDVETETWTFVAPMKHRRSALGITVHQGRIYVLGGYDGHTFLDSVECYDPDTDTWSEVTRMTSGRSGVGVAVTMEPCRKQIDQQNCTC
LANA-H2B inh = blockers of LANA interaction with H2A/H2B – biochemical, FP readout, HTS, primary screen | 320,000 tested, 0.6% active | inhibition, % (test concentration not listed) | Protein LANA1 (Human herpesvirus 8 type P (isolate GK18)), Q9QR71 | cell-free LANA-H2A/H2B peptide, fluorescence polarization; in the data active means inhibition mostly above about 10%, no sharp cut-off; inactive means mostly below about 6.7%
CaV13 ICDI inh = Disruptors of the CACNA1D IQ motif to Ca2+-dependent inactivation inhibitor domain association, primary screening, Förster resonance energy transfer in intact living …; HEK cells, CFP/YFP FRET ICDI-IQ, plate reader, 10 min; percent FRET-ratio fall versus neutral wells; inhibition, % at 12.3 µM; 340,000 tested, 0.098% active; AID 743397;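 active means mean replicate inhibition of at least 30% and at least 1% of replicates passing that level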;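 further: 0% = median of the neutral control wells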
CAL PDZ FP-1 = CAL PDZ peptide-binding inhibitors, primary screen, biochemical, fluorescence polarization, Cer-tagged CAL PDZ, HTS. Golgi-associated PDZ and coiled-coil motif-containing protein (Homo sapiens), Q9HD26. purified CAL PDZ, TMR-peptide fluorescence polarization, 1 h. inhibition, % at 20 µM. 330,000 tested, 0.02% active;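 active means highest replicate inhibition of at least 40%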;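 further: plate controls were DMSO neutral control wells for no effect and unlabeled competitor peptide control wells for full effect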
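Material: tagged CAL PDZ protein CerCALP, purified; buffer or medium: sodium phosphate/NaCl buffer pH 7.4 with TCEP, IgG, Thesit; also added: fluorescent TMR peptide probe; schedule: 1 h incubation at room temperature before polarization reading; technique: fluorescence polarization from S- and P-plane intensities, G-factor corrected; control set: unlabelled peptide and DMSO controls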
CAL PDZ FP-2 = untagged CAL PDZ binding inhibitors, primary screen, biochemical, fluorescence polarization, HTS; Golgi-associated PDZ and coiled-coil motif-containing protein (Homo sapiens), Q9HD26; AID 602252, 2012; inhibition, % at 24.9 µM; purified CAL PDZ, TMR-peptide fluorescence polarization, 1 h; 300,000 tested, 0.92% active;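 active means mean inhibition of at least 30% with at least half of replicates also reaching 30%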;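 further: 0% = DMSO neutral control and 100% = excess unlabeled competitor peptide PRC23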
Active calls of the source: *; i = inactive; . = no result shown; + = active, no number; ! = not active in a repeat.

SMILES	LANA DNA inh	Keap1 Nrf2 FP	LANA-H2B inh	CaV13 ICDI inh	CAL PDZ FP-1	CAL PDZ FP-2
CCc1c(-c2ccccc2Br)ncn1CCc1ccccc1OC	.	.	.	-5	.	.
COC(=O)[C@]12C[C@H](CC(=O)N3CCN(C(=O)c4ccco4)CC3)C(=O)N(Cc3ccccc3)C1=C[C@H](C1CCCC1)O[C@@H]2C	.	.	.	-10	.	.
Cc1c(NC(=O)CN2C(=O)C(=O)c3ccccc32)c(=O)n(-c2ccccc2)n1C	10	-2	-1	.	1	-2
CCCN1CCN(C(=O)c2ccc(CS(=O)c3ccc(Cl)cc3)o2)CC1 (centres undefined)	0	4	1	-2	-1	-2
C#C[C@]1(O)CCC2C3CCC4=Cc5oncc5CC4(C)C3CCC21C (some centres undefined)	3	-2	13*	-5	-2	2
COC(=O)c1cc(S(=O)(=O)N2CCN(c3ccccc3F)CC2)c[nH]1	-1	1	3	-2	-3	-4
CC(=O)OC1COC(n2ccc3ccccc32)C(OC(C)=O)C1OC(C)=O (centres undefined)	-1	-5	2	-6	0	0
Cc1cccc(Nc2nc(N)c([N+](=O)[O-])c(NCc3ccccc3)n2)c1	.	+	-1	-5	-1	.
Cc1ccc2nc(SCC(=O)NC3CCCc4ccccc43)[nH]c2c1 (centres undefined)	-2	5	-3	-5	-1	84*
O=[N+]([O-])c1ccc(N=Nc2c(O)[nH]c3ccc(F)cc23)cc1	3	4	3	-25	.	42*
Cc1cc(NC(=O)CCN2C(=O)C3C4CCC(C4)C3C2=O)cc(C)c1Br (centres undefined)	0	-2	3	.	-2	-3
CCCN1CCc2c(sc(NC(=O)C3CCN(S(=O)(=O)c4cccs4)CC3)c2C(N)=O)C1	0	6	2	34*	-1	4
CCCCN1CC2=C(C1=O)C(c1ccc(O)cc1)NC(=O)N2C (centres undefined)	-1	0	-5	-4	0	-6
COC(=O)c1cc2ccsc2n1Cc1ccccc1F	2	-7	2	-5	0	-2
COc1ccc(C2CC(=O)C(c3ccc(C)cc3)=CN2Cc2ccccc2)cc1 (centres undefined)	.	.	.	-5	.	.
O=C1CC(c2ccc(F)cc2)CC(O)=C1C=NCCN1CCNCC1 (centres undefined)	1	3	17*	0	-1	3
CC1Cc2ccccc2N1C(=O)COC(=O)c1cc(Br)ccc1O (centres undefined)	-1	0	-3	-6	-3	-3
CNCCCC12CCC(c3ccccc31)c1ccccc12	0	i	9.6*!	-6	-1	-3
CC1CCC(C(C)C)C(OC(=O)Cn2c(-c3ccc(F)cc3)[n+](C)c3ccccc32)C1 (centres undefined)	-1	3	.	-3	-1	-3
COc1cc(OC)cc(C(=O)NNC(=O)c2ccc3c(c2)OCCO3)c1	-2	-2	9	-7	0	.
Cc1ccc(C)c(C(O)c2ncc(-c3ccc(F)cc3)[nH]2)c1 (centres undefined)	.	.	.	-10	.	.
COc1cccc(C(C)NC(=O)Nc2ccccc2Cl)c1 (centres undefined)	1	0	15*	-3	-2	1
NC(=O)C1CCN(C(=S)c2ccc(-c3ccc(Br)cc3)o2)CC1	-1	-3	14*	-5	0	-1
Cc1ccc2c(c1)c1ncnc(N3CCN(c4ccccc4)CC3)c1n2C	0	-2	-4	-5	-1	-3
Cc1c(N/C(=N/S(=O)(=O)c2ccc(F)cc2)c2ccccc2)c(=O)n(-c2ccccc2)n1C	0	-2	0	3	-1	-3
SMILES	LANA DNA inh	Keap1 Nrf2 FP	LANA-H2B inh	CaV13 ICDI inh	CAL PDZ FP-1	CAL PDZ FP-2
CN(CC(=O)Nc1cccc(F)c1)C(=O)CCNC(=O)c1ccco1	1	0	2	-5	-1	2
O=C(c1ccc(Cn2c(=S)[nH]c3ccccc3c2=O)cc1)N1CCN(c2ccccn2)CC1	.	.	4	-4	6	-14
N/N=C(/Cc1nc2ccccc2[nH]1)c1ccc([N+](=O)[O-])cc1	-1	-6	7	-4	0	73*
O=C(N[C@@H](Cc1cccnc1)C(=O)N1CCC[C@H]1C(=O)NCCc1ccccc1Cl)c1cccs1	.	.	.	-2	.	.
COc1ccc(C(=O)N/N=C/c2sc3ccccc3c2O)cc1	-21	-76	+	.	0	-2
O=C(Nc1ccc(Br)cn1)c1ccc(COc2c(F)c(F)cc(F)c2F)o1	0	1	5	-2	0	35*
Cc1ncc([N+](=O)[O-])n1CCO	1	-1	-17	-5	-1	4
CC1CN(C(=O)/C=C/c2ccc([N+](=O)[O-])s2)CC(C)O1 (centres undefined)	3	1	-1	-5	0	40*
CC(=O)c1sc(N/N=C\c2ccc(N(C)C)cc2)nc1C	1	0	-2	+	1	1
CCCCCCCCN1C(=O)[C@H](CC(=O)NCCCN2CCCC2=O)C[C@@]2(C(=O)OC)CC(C)(C)CC=C12	.	.	.	-9	.	.
O=C(Nc1ccccc1Oc1ccsc1C(=O)O)c1ccccc1F	-2	-6	98*	-5	-1	-1
CN(C)CCCN1c2ccccc2Sc2ccc(Cl)cc21	0	-5	2.8*!	-6	1	-4
Cc1cccc(NC(=O)CN2C(=O)N/C(=C/c3cc(C)n(-c4cccnc4)c3C)C2=O)c1	0	-5	11	-6	0	74*
CC1CC(C)CN(CCCNS(=O)(=O)c2ccc3c(c2)CCN3C(=O)C2CC2)C1 (centres undefined)	1	-2	-8	-15	-3	120*
COC(=O)C[C@@H]1C[C@@H]2c3cc(NS(=O)(=O)c4ccccc4)ccc3O[C@@H]2[C@@H](CO)O1	.	.	.	-4	.	.
COc1ccc(-c2cccc3c4c([nH]c23)[C@@H]2C[C@H]3[C@@H](C(=O)N2CC4)[C@H](C)ON3C)cc1	.	.	.	-5	.	.
CCNc1c([N+](=O)[O-])c(=O)oc2ccccc12	-1	-2	0	4	-2	56*

Screening data (PubChem)
